Results on 34 molecules are retold here after ChEMBL document CHEMBL1255523, “Optimization of N-benzyl-benzoxazol-2-ones as receptor antagonists of macrophage migration inhibitory factor (MIF)” (Bioorg Med Chem Lett, 2010).

The target in assay [1] is T1, MIF/CD74 (Macrophage migration inhibitory factor and HLA-DR antigens-associated invariant chain) (Homo sapiens) (UniProt P14174+P04233). Kind of assay: Inhibition of human recombinant biotinylated MIF/CD74 interaction at up to 10 uM after 30 mins. It is filed as protein assay. The gist of the method: (§1)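 Bound MIF was detected with streptavidin-alkaline phosphatase and p-nitrophenylphosphate substrate. Compounds were tested over 500- to 5000-fold concentration ranges.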

Assay [2] concerns the target T2, Macrophage migration inhibitory factor (Homo sapiens) (UniProt P14174).
T2 sequence (whole entry): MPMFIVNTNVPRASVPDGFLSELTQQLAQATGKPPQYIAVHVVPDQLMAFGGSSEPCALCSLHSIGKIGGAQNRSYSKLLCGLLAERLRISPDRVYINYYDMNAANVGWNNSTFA
As to the kind of experiment: Inhibition of human recombinant MIF tautomerase at up to 0.1 uM.

Assay [3] has as its target T3, MIF/CD74 (Macrophage migration inhibitory factor and HLA-DR antigens-associated invariant chain) (Homo sapiens, UniProt P04233+P14174).
T3 sequence (P14174 whole entry): T2 sequence (whole entry)
T3 sequence (P04233 whole entry): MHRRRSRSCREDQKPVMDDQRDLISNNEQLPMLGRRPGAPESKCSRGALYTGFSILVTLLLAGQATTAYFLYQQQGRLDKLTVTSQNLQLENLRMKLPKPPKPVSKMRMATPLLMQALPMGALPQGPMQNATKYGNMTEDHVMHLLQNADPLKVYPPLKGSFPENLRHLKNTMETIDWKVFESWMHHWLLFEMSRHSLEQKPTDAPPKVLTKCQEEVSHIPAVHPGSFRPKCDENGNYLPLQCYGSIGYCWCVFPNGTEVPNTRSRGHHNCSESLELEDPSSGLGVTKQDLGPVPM
Kind of assay: (§2) Inhibition of human recombinant biotinylated MIF/CD74 interaction after 30 mins. The assay is classed as protein assay. The gist of the method:
as §1

The target in assay [4] is T4, Macrophage migration inhibitory factor (Homo sapiens, UniProt P14174).
T4 sequence (P14174 whole entry): T2 sequence (whole entry)
As to the kind of experiment: Inhibition of human recombinant MIF tautomerase.

Assay [5] has as its target T2, Macrophage migration inhibitory factor (Homo sapiens). As to the kind of experiment: Inhibition of human recombinant MIF tautomerase at 30 uM by mass spectrometry analysis.
Assay [6] addresses T1, MIF/CD74 (Macrophage migration inhibitory factor and HLA-DR antigens-associated invariant chain) (Homo sapiens). As to the kind of experiment: Inhibition of human recombinant biotinylated MIF/CD74 interaction at 30 uM by mass spectrometry analysis. It is filed as protein assay.
Assay [7] concerns the target T2, Macrophage migration inhibitory factor (Homo sapiens). As to the kind of experiment: Inhibition of MIF-dependent ERK1/2 phosphorylation in rheumatoid arthritis patient synovial fibroblasts assessed as phosphorylated ERK1/2 level at 300 nM after 30 mins.
The target is the same in assay [8]. As to the kind of experiment: Inhibition of MIF-dependent ERK1/2 phosphorylation in rheumatoid arthritis patient synovial fibroblasts assessed as total ERK1/2 level at 300 nM after 30 mins.
In assay [9] the target is T5, MIF/CD74 (Macrophage migration inhibitory factor and HLA-DR antigens-associated invariant chain) (Homo sapiens, UniProt P14174+P04233).
T5 sequence (P14174 whole entry): T2 sequence (whole entry)
T5 sequence (P04233 whole entry): T3 sequence (P04233 whole entry)
The assay is described as §2. It is filed as protein assay. The gist of the method:
as §1

Activity calls are given as the source filed them. The calls are words filed in the database; no cut-off is given here.

`COc1cccc(Cn2c(=O)oc3ccc(C)cc32)c1`: the inhibition in assay [1] amounted to 42%.
`CCOc1cc(O)cc(Cn2c(=O)oc3ccc(C)cc32)c1`: the figures for the inhibition in [2] and in assay [1] were 30% and 35%, respectively.
In the case of `COc1cccc(Cn2c(=O)oc3cc(C)ccc32)c1`, the inhibition was 16% in assay [2] and 24% in assay [1].
Turning to `Cc1ccc2oc(=O)n(Cc3cccc(N)c3)c2c1`, the inhibition in [2] turned out to be 31%; in assay [1] it was 27%.
The like results for `O=c1oc2ccc(F)cc2n1Cc1cccc(O)c1` were, in that order, 32% and 18%.
As to `COc1cccc(Cn2c(=O)oc3cc(F)ccc32)c1`, the inhibition was 35% in [2] and 15% in assay [1].
With `COc1cccc(Cn2c(=O)oc3ccc(C)cc32)c1OC`, in assay [3], the IC50 turned out to be 7 µM. For the same molecule, in [2], the inhibition is 32%.
In the case of `O=c1oc2ccc(O)cc2n1Cc1cccc(O)c1`, the inhibition in [2] was 25%; in [1], 36%.
For `CCOc1ccccc1Cn1c(=O)oc2ccc(C)cc21`, in that order: 21% and 45%.
In the case of `COc1cccc(Cn2c(=O)oc3ccc(O)cc32)c1OC`, the values for the IC50 in assay [4] (read-out: IC50) and in assay [3] were 2.1 µM and 300 µM, respectively.
Turning to `Cc1ccc2oc(=O)n(Cc3ccc(O)cc3)c2c1`, in [4], the IC50 result is listed as “Not Active”.
Consider `Cc1ccc2oc(=O)n(Cc3cccc(O)c3)c2c1`, for which the inhibition was 40% in assay [1], 50% in assay [5] and 50% in [6]. Further, the inhibition result in assay [7] and in [8] was “Active” throughout.
For `COc1cccc(Cn2c(=O)oc3ccc(CO)cc32)c1`, the figures for the inhibition in assay [2] and in assay [1] were 44% and 27%, respectively.
In the case of `O=c1oc2ccc(CO)cc2n1Cc1cccc(O)c1`, the IC50 result in [4] was “Not Active”; in assay [3], 30 µM.
For the molecule `COc1ccccc1Cn1c(=O)oc2ccc(O)cc21`, the IC50 in assay [4] (read-out: IC50) came out at 30 µM. The inhibition in assay [1] amounted to 27%.
As for `COc1cc(O)cc(Cn2c(=O)oc3ccc(C)cc32)c1`, the figures for the inhibition in [2] and in assay [1] were 12% and 22%, respectively.
Take `O=c1oc2cc(O)ccc2n1Cc1ccccc1`: the values for the inhibition in [2] and in assay [1] were 28% and 22%, respectively.
In the case of `CCc1ccc2oc(=O)n(Cc3cccc(OC)c3)c2c1`, the inhibition in assay [2] is 13%; in [1] it was 15%.
As for `COc1ccc(Cn2c(=O)oc3ccc(C)cc32)cc1`, the IC50 result in assay [4] is recorded as “Not Active”.
For the molecule `Cc1cc2oc(=O)n(Cc3cccc(O)c3)c2cc1C`, the inhibition turned out to be 33% in assay [2] and 32% in assay [1].
As for `CCOc1cccc(Cn2c(=O)oc3ccc(C)cc32)c1`, the inhibition in [2] amounted to 20%; in assay [1], 30%.
Regarding `Cc1ccc2oc(=O)n(Cc3cccc(F)c3)c2c1`, in assay [4], the IC50 result is on record as “Not Active”.
Regarding `COc1cccc(Cn2c(=O)oc3cc(C)c(C)cc32)c1`, the IC50 in assay [3] amounted to 0.115 µM. The inhibition in [2] turned out to be 25%.
In the case of `COc1cccc(Cn2c(=O)oc3ccc(OC)cc32)c1`, the IC50 in [3] stood at 200 µM. For the same molecule, the inhibition in assay [2] was 41%.
As to `O=c1oc2ccc(O)cc2n1Cc1ccccc1`, in assay [4], the IC50 entry was “Not Active”.
Turning to `Cc1ccc2c(c1)oc(=O)n2Cc1ccccc1`, the inhibition in [1] came to 25%.
For `O=c1oc2cc(F)ccc2n1Cc1cccc(O)c1`, the IC50 entry in assay [4] and in assay [9] was “Not Active” throughout.
As for `CCc1ccc2oc(=O)n(Cc3cccc(O)c3)c2c1`, in [4] (read-out: IC50), the IC50 is 2.5 µM. The inhibition in assay [1] was found to be 19%.
`COc1cccc(Cn2c(=O)oc3ccc(F)cc32)c1`: the IC50 result in assay [4] is recorded as “Not Active”.
Consider `COc1cc(Cn2c(=O)oc3ccc(C)cc32)cc(OC)c1`, for which the inhibition in assay [2] came to 17%; in assay [1] it was 11%.
With `COc1ccc2oc(=O)n(Cc3cccc(O)c3)c2c1`, the IC50 in assay [3] was determined as 0.08 µM. In assay [2], the inhibition is 10%.
As for `Cc1ccc2c(c1)oc(=O)n2Cc1cccc(O)c1`, the IC50 in [4] (read-out: IC50) was determined as 0.0075 µM. Moreover, the inhibition in assay [1] was 10%.
With `Ic1cc(-c2ccccc2)ncn1`, the inhibition was 90% in assay [5] and 50% in assay [6].
Turning to `O=c1oc2ccccc2n1Cc1ccccc1`, in assay [4] (read-out: IC50), the IC50 turned out to be 21 µM. In addition, the inhibition in assay [1] was found to be 18%.
